Source: PubChem
The list is not random: actives were taken first. Their share in the collection is about 3.7%.
hERG protect = shields human hERG channel from block by proarrhythmic agents; CHO-hERG, FluxOR thallium flux, dofetilide IC70 present; 0.51% of 310,000 active; activation (rescue from dofetilide block), less the hit threshold, % at 10 µM; AID 1511;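 active = activation above the mean of controls blocked by dofetilide plus 5 SD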;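 note: thallium influx through hERG after potassium depolarization seen as dye fluorescence rise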
KCNQ1 inh = blocks the human KCNQ1 potassium channel; 1.3% of 310,000 active; B-score at 10 µM; P51787; CHO-K1 KCNQ1, FluxOR thallium flux fluorescence; active compounds read high;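 active = compounds whose thallium flux B-score, printed positive for inhibition, exceeds three library SD while starting fluorescence stays within three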;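 note: channel opened by potassium depolarization with thallium stimulus after 20 min compound exposure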
KCNQ1 pot = potentiates or activates the human KCNQ1 potassium channel | P51787 | B-score at 10 µM | CHO-K1 KCNQ1, thallium flux FluxOR fluorescence; active compounds read high | 0.35% of 310,000 active;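 active = fluorescence ratio B-score, a plate-corrected score, at least three library SD, with initial intensity B-score within 5 SD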
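System: Stable KCNQ1 CHO-K1 line | Incubation: 90 min dye loading and 20 min compound exposure, both at room temperature | Measure: Ratio B score | Medium: Assay buffer for compound exposure, DMSO matched across wells | Compound dosing: Single-concentration screen | Probe or stimulus: K+/Tl+ depolarizing stimulus | Measured by: Kinetic FluxOR fluorescence, 10 s baseline plus 110 s post-stimulus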
KCNK9 block = inhibitors of human KCNK9 two-pore domain potassium channel. Q9NPC2. HEK293 KCNK9, FluxOR thallium flux fluorescence; active compounds read low. B-score at 10 µM. 1.2% of 310,000 active;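 active = ratio B-score over 3 SD below the library mean, with starting fluorescence within 5 SD of its mean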;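 note: negative B-score means less thallium flux so channel inhibition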
Kir21 block = Kir2.1 (mouse) channel inhibition; HEK293-Kir2.1, FluxOR thallium flux fluorescence; active compounds read low; B-score at 10 µM; P35561; 0.85% of 310,000 active;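 active = fluorescence ratio B-score at or below minus 3 SD of library scores, with starting-brightness B-score within 2 SD, cut at about -4.2 in these data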;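 note: channel flux triggered by added potassium and thallium sulfate stimulus; B-score of peak minus minimum fluorescence over baseline after thallium stimulus; more negative B-score means stronger Kir2.1 block with less thallium influx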
Target sequence (P35561 whole entry, looked up): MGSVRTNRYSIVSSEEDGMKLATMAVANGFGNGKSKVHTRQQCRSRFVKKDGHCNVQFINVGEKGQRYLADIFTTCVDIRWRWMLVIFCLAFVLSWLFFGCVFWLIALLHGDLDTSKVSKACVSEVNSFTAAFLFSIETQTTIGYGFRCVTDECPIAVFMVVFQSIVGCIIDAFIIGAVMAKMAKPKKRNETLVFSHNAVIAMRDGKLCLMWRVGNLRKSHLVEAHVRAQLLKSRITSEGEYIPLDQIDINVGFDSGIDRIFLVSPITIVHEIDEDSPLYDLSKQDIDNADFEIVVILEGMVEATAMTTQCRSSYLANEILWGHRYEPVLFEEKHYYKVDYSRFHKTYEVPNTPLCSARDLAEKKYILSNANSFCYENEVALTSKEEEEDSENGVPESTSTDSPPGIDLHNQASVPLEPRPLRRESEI
KCNK3 block = human KCNK3 channel inhibition, primary screen | O14649 | CHO-KCNK3 thallium flux, FluxOR fluorescence; active compounds read low | B-score at 10 µM | 0.84% of 340,000 active | AID 602410;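 active = B-score under library mean minus 4 SD, starting fluorescence ratio at most library mean plus 5 SD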;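 note: more negative B-score means stronger inhibition of thallium flux through KCNK3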
KCNK9 block conf = human KCNK9 inhibitor confirmation; shares compounds with KCNK9 block; HEK293 KCNK9 cells, FluxOR thallium flux fluorescence; inhibition, % at 10 µM; 43% of 4,900 active;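 active = thallium signal inhibited by more than 5 SD of the compound-free buffer control wells, on both duplicate plates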;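 note: 0% = assay buffer control wells without compound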
Kir2-1 spec = mouse Kir2.1 off-target activity of KCNK9 modulators. shares compounds with KCNK9 block. Kir2.1 cells, FluxOR thallium flux fluorescence. inhibition, % at 10 µM. 4% of 4,900 active;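 active = thallium signal drop more than 5 SD beyond the mean of the no-compound control wells, seen in both duplicate plates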;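 note: signal is fluorescence rise after thallium addition divided by baseline fluorescence; plate controls were assay buffer only for no effect and full block by chlorpromazine control for full effect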
HEK293 Tl ctr = non-induced cell nonspecific activity of KCNK9 modulators | shares compounds with KCNK9 block | non-induced KCNK9-HEK293, FluxOR thallium flux | inhibition, % at 10 µM | 40% of 4,900 active;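 active = thallium signal drop beyond 5 SD of the untreated control mean, on both duplicate plates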;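 note: plate controls were buffer only IC0 wells for no effect and SID17386958 at its maximal inhibitory level for full effect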
Numbers without * were called inactive; i = inactive; / = no result shown.

SMILES	hERG protect	KCNQ1 inh	KCNQ1 pot	KCNK9 block	Kir21 block	KCNK3 block	KCNK9 block conf	Kir2-1 spec	HEK293 Tl ctr
Cc1cc(C)c(-n2nnnc2SC(C)C)c(C)c1	-5	i	i	-11*	-0.63	i	54%*	i	42%*
C[C@@H](C(=O)NCc1ccccc1)[C@H]1C[C@]1(C)[C@H](NC(=O)OCc1ccccc1)c1ccccc1	-8	i	i	-9.2*	1.2	i	49%*	i	i
CC(C)(C)C1CCc2onc(C(=O)NCc3ccc(F)cc3)c2C1 (centres undefined)	-9	i	i	i	0.63	i	i	i	i
Cc1ccccc1-n1ncc2c(SCC(=O)N3c4ccccc4CC3C)ncnc21 (centres undefined)	-7	i	i	i	0.41	i	i	i	i
Cc1cccc(CSc2nc(N)c(C#N)c(-c3cccs3)c2C#N)c1	-7	i	i	-8.5*	2.9	i	48%*	i	46%*
Cc1cc(C)cc(C(=O)N2CC(C)SC2=Nc2cccc(S(=O)(=O)N(C)C)c2)c1 (centres undefined)	-1	i	i	-12*	-0.78	i	64%*	i	34%*
O=C(Nc1ccc(Br)cc1Br)c1cccc2c1C(=O)N(C1CCCCC1)C2	-8	i	i	-18*	0.05	i	50%*	i	33%*
O=C(OCc1ccc(Cl)cc1)c1ccccc1C(=O)c1ccccc1	-9	i	i	-12*	-2.7	i	52%*	34%*	49%*
CC(C)C(C)NC(=O)COc1ccc(-c2ccccc2)cc1 (centres undefined)	-10	i	i	-9.9*	-0.04	i	34%*	i	i
O=C(N/N=C/c1ccc(OC2CSC2)cc1)c1ccccc1	-6	i	i	i	-0.16	i	/	/	/
Cc1cc(OCC(=O)OCC(=O)c2ccc[nH]2)ccc1Cl	/	/	/	/	/	i	/	/	/
Clc1cccc(CSc2nnc(-c3ccccn3)n2Cc2ccco2)c1	-19	i	i	i	-3.9	i	/	/	/
Cc1ccc(N(CC(=O)NC2CCCC2)C(=O)CNC(=O)c2cccs2)cc1F	-2	i	i	i	-0.18	i	/	/	/
Cc1c(Cl)cccc1NC(=S)NC1CCN(Cc2ccccc2)CC1	-10	i	i	i	-0.98	i	/	/	/
CCOc1ccc(NC(=O)Cn2nnc(-c3ccc(C(N)=O)cc3)n2)cc1S(=O)(=O)N1CCCC1	/	/	/	/	/	i	/	/	/
COc1cccc(CN2CCNC(=O)C2CC(=O)N(C)C2CCCCC2)c1OC (centres undefined)	-10	i	i	i	0.09	i	/	/	/
COc1ccc(NC(=O)COc2ccccc2)c(OC)c1	-8	i	i	i	0.18	i	/	/	/
Cc1occc1-c1nnc(SCC(=O)N2CCOCC2)n1CC(C)C	-3	i	i	i	1.5	i	/	/	/
CCn1nc(C)cc1C(=O)N1CCCC(Nc2ccc(F)c(F)c2)C1 (centres undefined)	-6	i	i	i	1.1	i	/	/	/
Cc1ccc2[nH]c(O)c(N=NC(N)=S)c2c1	-8	i	i	i	-0.08	i	/	/	/
COc1ccc(C(C[N+](=O)[O-])c2c(-c3ccccc3)cc3ccccn23)cc1OC (centres undefined)	-16	i	i	i	-0.06	i	/	/	/
CCCCN(CC)c1nc(N)c(C#N)c(CC#N)c1C#N	-7	i	i	-11*	-0.03	i	33%*	i	32%*
CC(=O)N1C(=O)c2cccc3cccc(c23)C(=O)N1C(C)=O	-1	i	i	i	0.35	/	/	/	/
COCCN1C(=O)/C(=C/c2ccc(OCc3ccc(C(=O)O)cc3)c(OC)c2)SC1=Nc1ccccc1	-33	i	i	i	2.5	i	i	i	i
CCCCC(CC)C(=O)Nc1cccc(SC)c1 (centres undefined)	-12	i	i	-9.4*	-1.1	i	30%*	i	i
SMILES	hERG protect	KCNQ1 inh	KCNQ1 pot	KCNK9 block	Kir21 block	KCNK3 block	KCNK9 block conf	Kir2-1 spec	HEK293 Tl ctr
Cc1sc2nc(SCc3ccccc3)n(Cc3ccco3)c(=O)c2c1C	-7	i	i	i	-0.65	i	/	/	/
CCCCn1c(SCc2cccc([N+](=O)[O-])c2)nc2ccsc2c1=O	-19	6*	i	-16*	0.35	i	80%*	i	38%*
COCCn1cnc2c(c1=O)c1nc3ccccc3nc1n2/N=C/c1cccc(OC)c1	-3	i	i	-9.7*	1.1	i	i	i	i
CCN(CC)c1ccc(/C=N/N2CCN(Cc3ccc(C)cc3C)CC2)c(O)c1	-11	i	i	i	-0.09	i	i	i	i
CC(C)Oc1ccc(OCCCN2CCCCCC2)cc1	-5	i	i	i	-0.14	i	/	/	/
CCOC(=O)c1sc2nc(CC(=O)OC)nc(NCc3ccco3)c2c1C	-9	i	i	i	-1.3	i	/	/	/
CS(=O)(=O)N1N=C(c2ccco2)CC1c1ccccc1 (centres undefined)	0	i	i	i	0.5	i	/	/	/
O=C(NNC(=S)NC1CC2C=CC1C2)c1cccnc1 (centres undefined)	-8	i	i	i	2.4	i	/	/	/
CN(CC(=O)NCCc1ccc(F)cc1)Cc1cccs1	-15	i	i	i	-0.63	i	/	/	/
CCC(c1nnnn1Cc1cccs1)N1CCN(c2nc3ccccc3s2)CC1 (centres undefined)	-11	i	i	-11*	-0.73	i	30%*	i	i
Cc1ccc(NC(=O)C(C)OC(=O)/C=C/c2ccccc2)cc1 (centres undefined)	-10	i	i	i	-0.1	i	/	/	/
O=C(Nc1ccnn1C1CCN(Cc2ccc(C#CCCO)cc2)CC1)c1cccc(F)c1	-4	i	i	i	-0.13	i	/	/	/
CC(C)CCNC(=O)c1c(CSc2ccccc2)noc1C(=O)NCc1ccccc1	-9	i	i	i	0.25	i	i	i	i
